Data taken from ChEMBL document CHEMBL1795290, “Simplification of the tetracyclic SIRT1-selective inhibitor MC2141: coumarin- and pyrimidine-based SIRT1/2 inhibitors with different selectivity profile” (Bioorg Med Chem, 2011).
Calls of active or inactive are those of the source. The rule behind the calls is not given here.

Legend:
[1] = test system: U-937; test: Induction of granulocytic differentiation in human U937 cells assessed as change in CD11c expression at 50 uM […] by FACS assay; format: functional
[2] = target: T1, NAD-dependent protein deacetylase sirtuin-2 (Homo sapiens) (UniProt Q8IXJ6); test: Inhibition of human recombinant SIRT2 expressed in Escherichia coli at 50 uM incubated at 37 degC for 2 hrs by Fluor de Lys fluorescence assay
T1 sequence (whole entry): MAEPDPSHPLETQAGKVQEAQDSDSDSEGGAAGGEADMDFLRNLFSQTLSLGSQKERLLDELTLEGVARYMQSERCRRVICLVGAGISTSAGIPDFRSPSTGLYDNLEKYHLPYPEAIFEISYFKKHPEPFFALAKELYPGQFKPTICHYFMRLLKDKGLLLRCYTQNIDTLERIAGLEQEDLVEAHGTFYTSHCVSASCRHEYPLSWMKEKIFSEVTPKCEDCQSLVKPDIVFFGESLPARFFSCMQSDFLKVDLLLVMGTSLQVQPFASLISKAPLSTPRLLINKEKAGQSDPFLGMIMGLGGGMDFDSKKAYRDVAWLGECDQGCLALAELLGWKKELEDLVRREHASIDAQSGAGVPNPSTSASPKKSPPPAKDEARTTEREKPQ
In short: (§1)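 Human recombinant enzymes expressed in E. coli: SIRT1 at 2 U, SIRT2 at 7 U. Two-stage assay with a deacetylation step at 37 °C for 2 h, using Fluor de Lys-SIRT1/2 substrate with NAD+ and compound (50 µM single point or a concentration series). IC50 obtained by curve fitting.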

[3] = test system: U-937; test: Cell cycle arrest in human U937 cells assessed as accumulation at G2/M phase at 50 uM incubated for 30 hrs by flow cytometry; format: functional, cell-based
In short: (§2)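 U937 leukaemia cells were exposed to compound at 50 µM for 30 h. Then 2.5 × 10^5 cells were resuspended in hypotonic buffer (0.1% Triton X-100, 0.1% sodium citrate, 50 µg/mL propidium iodide, RNase A) and kept 30 min in the dark. DNA content was read by flow cytometry and cell-cycle phases were modelled. Run in triplicate.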

[4] = target: T2, NAD-dependent protein deacetylase sirtuin-1 (Homo sapiens) (UniProt Q96EB6); test: Inhibition of human recombinant SIRT1 expressed in Escherichia coli at 50 uM incubated at 37 degC for 2 hrs by Fluor de Lys fluorescence assay; in short: as §1
T2 sequence (whole entry): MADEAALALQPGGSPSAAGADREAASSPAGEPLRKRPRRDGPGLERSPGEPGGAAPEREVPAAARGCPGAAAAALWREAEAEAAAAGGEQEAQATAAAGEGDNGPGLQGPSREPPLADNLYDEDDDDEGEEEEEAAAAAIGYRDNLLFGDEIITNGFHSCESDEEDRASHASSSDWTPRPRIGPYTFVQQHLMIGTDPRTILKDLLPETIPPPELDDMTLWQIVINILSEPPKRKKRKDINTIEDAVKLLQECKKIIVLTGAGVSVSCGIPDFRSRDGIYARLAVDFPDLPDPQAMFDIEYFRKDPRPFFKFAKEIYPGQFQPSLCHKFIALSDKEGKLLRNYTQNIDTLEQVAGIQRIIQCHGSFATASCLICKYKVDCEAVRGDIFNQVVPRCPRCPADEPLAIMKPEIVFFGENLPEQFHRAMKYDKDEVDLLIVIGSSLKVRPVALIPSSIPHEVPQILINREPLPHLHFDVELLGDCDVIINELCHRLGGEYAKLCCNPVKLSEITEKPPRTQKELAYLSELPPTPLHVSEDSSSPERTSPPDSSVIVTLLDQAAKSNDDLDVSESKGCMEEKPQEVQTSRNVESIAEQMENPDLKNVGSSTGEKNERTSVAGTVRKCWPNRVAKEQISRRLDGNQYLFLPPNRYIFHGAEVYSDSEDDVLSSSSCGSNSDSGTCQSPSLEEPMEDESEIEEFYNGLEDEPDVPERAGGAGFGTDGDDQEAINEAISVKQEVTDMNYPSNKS

[5] = test system: U-937; test: Toxicity in human U937 cells at 50 uM incubated for 30 hrs; format: cell-based; settings: u-937, 30 h
[6] = target: T3, NAD-dependent protein deacetylase sirtuin-1 (Homo sapiens, UniProt Q96EB6); test: Inhibition of human recombinant SIRT1 expressed in Escherichia coli incubated at 37 degC for 2 hrs by Fluor de Lys fluorescence assay; in short: as §1
T3 sequence (Q96EB6 whole entry): T2 sequence (whole entry)

[7] = test system: U-937; test: Induction of apoptosis in human U937 cells assessed as caspase 3/7 activation at 50 uM incubated for 30 hrs by FACS assay based B-Bridge method; format: functional
In short: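 U937 cells were treated at 50 µM for 30 h. Apoptosis was scored as caspase 3–7 activation using a caspase 3–7 detection kit, with FACS read-out.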

[8] = target: T4, NAD-dependent protein deacetylase sirtuin-2 (Homo sapiens, UniProt Q8IXJ6); test: Inhibition of human recombinant SIRT2 expressed in Escherichia coli incubated at 37 degC for 2 hrs by Fluor de Lys fluorescence assay; in short: as §1
T4 sequence (Q8IXJ6 whole entry): T1 sequence (whole entry)

[9] = test system: U-937; test: Cell cycle arrest in human U937 cells assessed as accumulation at G1 phase at 50 uM incubated for 30 hrs by flow cytometry; format: functional, cell-based; in short: as §2
[10] = test system: U-937; test: Cell cycle arrest in human U937 cells assessed as accumulation at G1/S phase at 50 uM incubated for 30 hrs by flow cytometry; format: functional, cell-based; in short: as §2

Row | SMILES | Activity [1] | inhibition [2] | Activity [3] | inhibition [4] | Activity [5] | IC50 [6] | Activity [7] | IC50 [8] | Activity [9] | Activity [10]
1 | O=C1Oc2ccc3ccccc3c2CC1C(=O)c1ccc(Cl)cc1 (centres undefined) | >30% | 89.5% | Active | 17.1% | Non-toxic | – | – | – | – | –
2 | O=c1[nH]c(=S)[nH]c(-c2ccc3ccccc3c2)c1Cc1c(O)ccc2ccccc12 | inactive | 47.9% | – | 83% | Non-toxic | 12.4 µM | Active | 49.9 µM | Active | –
3 | O=c1[nH]c(=S)[nH]c(CCc2ccccc2)c1Cc1c(O)ccc2ccccc12 | inactive | 49.8% | – | 83% | Non-toxic | 17.5 µM | Active | 50.8 µM | – | –
4 | O=c1nc2oc3ccc4ccccc4c3cc-2c(=O)n1-c1ccccc1 | inactive | – | Active | – | – | – | – | – | – | –
5 | O=C1Oc2ccc3ccccc3c2CC1C(=O)c1ccccc1 (centres undefined) | – | 20.2% | – | 32.1% | Non-toxic | 112 µM | Active | 179 µM | – | Active
